Two molecules from ChEMBL document CHEMBL1777771, “Efficient synthesis and chiral separation of 11C-labeled ibuprofen assisted by DMSO for imaging of in vivo behavior of the individual isomers by positron emission tomography” (Bioorg Med Chem, 2011) can be followed below.

What all share (type): ADME, organism-based
Conditions in all cases: in vivo, 0.5 h; call rule not given here

The test system of one data set is Urinary bladder. Description: Biodistribution in mouse bladder at 9 to 12 MBq, iv after 30 mins by PET analysis. An outline of the steps: (§1)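 Normal male BALB/c mice, 6–7 wk, under isoflurane with a heating pad. Each enantiomer given as a 0.2 mL iv bolus (<0.18 nmol) diluted in saline. PET acquired for 30 min in 13 frames and reconstructed by FBP without attenuation correction. Regional radioactivity taken from VOI analysis of time-activity curves.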

A further data set relates to Heart. Kind of data set: Biodistribution in LPS treated BALB/c mouse anti-collagen antibody-induced arthritis model heart at 9 to 12 MBq, iv after 30 mins by PET analysis. The gist of the method:
(§2)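 Male BALB/c mice, 6–7 wk. Arthritis induced with an iv anti-type II collagen mAb cocktail (1.5 mg), then ip LPS (30 μg) on day 3; mice used 4 days after LPS with a score of 3 in each limb. Enantiomer given as an iv bolus (<0.18 nmol, in saline). Dynamic PET for 30 min under isoflurane. VOIs drawn on ankles and heart; SUV time-activity curves. Each mouse received both isomers 5 h apart.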

For data set [1], the system named is Mus musculus. Kind of data set: Biodistribution in mouse cerebrum at 9 to 12 MBq, iv after 30 mins by PET analysis. The gist of the method:
as §1

Data set [2] concerns Plasma. Description: Drug level in mouse plasma assessed as (S)-[11C]-ibuprofen level at 70 to 125 MBq, iv after 30 mins by HPLC analysis. An outline of the steps: (§3)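 Normal mice, 20–25 g, n = 3 per isomer; iv dose <0.43 nmol. Decapitated at 30 min. Heparinized blood centrifuged to plasma; plasma radioactivity counted in a dose calibrator as % dose/mL. Plasma deproteinized with 2 volumes of ethanol and filtered, then run on chiral reversed-phase OJ-RH HPLC with radiodetection. Peaks identified by co-injected unlabeled ibuprofen; fractions decay- and baseline-corrected; mean ± SD.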

In data set [3] the test system is Plasma. Kind of data set: Drug level in mouse plasma assessed as fraction of metabolites level at 70 to 125 MBq, iv after 30 mins by HPLC analysis. An outline of the steps:
as §3

Another data set concerns Liver. Kind of data set: Biodistribution in mouse liver at 9 to 12 MBq, iv after 30 mins by PET analysis. An outline of the steps: as §1
The test system of data set [4] is Plasma. Description: Drug level in mouse plasma assessed as [11C]-ibuprofen level at 70 to 125 MBq, iv after 30 mins by HPLC analysis. An outline of the steps: as §3
For data set [5], the system named is Plasma. Kind of data set: Drug level in mouse plasma assessed as (R)-[11C]-ibuprofen level at 70 to 125 MBq, iv after 30 mins by HPLC analysis. An outline of the steps: as §3
The subject of a further data set is Kidney. Description: Biodistribution in mouse kidney at 9 to 12 MBq, iv after 30 mins by PET analysis. The gist of the method:
as §1

Data set [6] concerns Plasma. Description: Drug level in mouse plasma at 70 to 125 MBq, iv after 30 mins by HPLC analysis. An outline of the steps: as §3
The subject of data set [7] is Plasma. Kind of data set: Drug level in mouse plasma assessed as radioactivity of [11C]-ibuprofen at 70 to 125 MBq, iv after 30 mins by HPLC analysis. The gist of the method: as §3
The subject of data set [8] is Mus musculus. Kind of data set: Biodistribution in LPS treated BALB/c mouse anti-collagen antibody-induced arthritis model ankle of hindlimb at 9 to 12 MBq, iv after 30 mins by PET analysis relative to normal mouse. The gist of the method:
as §2

Data set [9] deals with Mus musculus. Description: Biodistribution in LPS treated BALB/c mouse anti-collagen antibody-induced arthritis model arthritic joints at 9 to 12 MBq, iv after 30 mins by PET analysis. An outline of the steps: as §2

`CC(C)Cc1ccc([C@@H]([11CH3])C(=O)O)cc1`: the Drug uptake entry with Urinary bladder is recorded as “Active”; in the data set on Heart, “Not Active”; in the data set on Mus musculus [1], “Active”; with Plasma [2], 52%; in the data set on Plasma [3] it was 25%; in the data set on Liver, “Active”. Further, the Drug uptake was 75% in the data set on Plasma [4]; 23% in the data set on Plasma [5]; “Active” with Kidney; 8.3 %ID/ml with Plasma [6]; 5.9 %ID/ml with Plasma [7]; “Active” in the data set with Mus musculus [9]. In addition, the “fold change (FC)” value with Mus musculus [8] is above 2.

`CC(C)Cc1ccc([C@H]([11CH3])C(=O)O)cc1`: the Drug uptake result was “Active” in the data set with Urinary bladder; “Not Active” with Heart; “Active” in the data set with Mus musculus [1]; 65% with Plasma [2]; 34% in the data set with Plasma [3]; “Active” in the data set with Liver. Moreover, the Drug uptake in the data set on Plasma [4] is 66%; in the data set on Plasma [5] it was 0.78%; in the data set with Kidney it was “Active”; with Plasma [6], 8.9 %ID/ml; in the data set with Plasma [7] it was 6.2 %ID/ml; in the data set on Mus musculus [9], “Active”. Moreover, the “fold change (FC)” value with Mus musculus [8] is above 2.
